Measurements as given in ChEMBL document CHEMBL1134251, “Quinazolines as cyclin dependent kinase inhibitors” (Bioorg Med Chem Lett, 2001).

Assays:
[1] = target: Cyclin-dependent kinase 4/cyclin D1 (Homo sapiens, UniProt P11802); assay: In vitro inhibitory activity against human cyclin dependent kinase (CDK4/D1); format: protein-complex assay
[2] = target: Cyclin-dependent kinase 2/cyclin A (Homo sapiens, UniProt P24941); assay: Inhibition of human cyclin dependent kinase 2 (CDK2/A); format: protein-complex assay
[3] = target: T1, Cyclin-dependent kinase 1/cyclin B (Homo sapiens, UniProt P06493); assay: Inhibition of human cyclin dependent kinase 1 (CDC2/B); format: protein-complex assay
[4] = target: Cyclin-dependent kinase 2/cyclin E (Homo sapiens, UniProt P24941); assay: In vitro inhibitory activity against human cyclin dependent kinase (CDK2/E); format: protein-complex assay
HCT-116 = assay: Inhibition SRB HCT 116 cancer cell proliferation; format: functional, cell-based; conditions: Homo sapiens
Outline: (§1)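 Growth-inhibition assay in HCT 116 cancer cells, with IC50 as the read-out. AG1523 cells are normal human fibroblasts and were run under the same assay conditions as HCT 116.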

AG1523 = assay: Inhibition of SRB AG1523 cancer cell proliferation; format: functional, cell-based; conditions: Homo sapiens, in the assay text read “normal human fibroblast cell” for “cancer cell”; outline: as §1
[5] = target: Cyclin-dependent kinase 4/cyclin D1 (Homo sapiens) (UniProt P11802+P24385); assay: Inhibition of human cyclin dependent kinase 4 (CDK4/D1) at 50 uM; format: protein-complex assay; set-up: scale not given: the % may be the effect or the level left
[6] = Inhibition of human cyclin dependent kinase 6 (CDK6/D2)
[7] = target: T1, Cyclin-dependent kinase 1/cyclin B; assay: Inhibition of human cyclin dependent kinase 1 (CDK1/B); format: protein-complex assay

Chain of Cyclin-dependent kinase 4/cyclin D1 (P11802 whole entry): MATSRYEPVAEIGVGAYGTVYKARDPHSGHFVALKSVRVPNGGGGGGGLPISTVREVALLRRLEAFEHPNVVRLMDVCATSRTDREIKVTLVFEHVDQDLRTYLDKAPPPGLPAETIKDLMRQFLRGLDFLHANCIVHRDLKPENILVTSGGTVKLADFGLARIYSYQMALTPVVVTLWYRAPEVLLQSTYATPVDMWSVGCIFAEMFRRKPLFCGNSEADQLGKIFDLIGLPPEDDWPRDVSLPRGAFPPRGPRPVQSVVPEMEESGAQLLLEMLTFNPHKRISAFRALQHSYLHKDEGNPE
Chain of Cyclin-dependent kinase 4/cyclin D1 (P24385 whole entry, further chain): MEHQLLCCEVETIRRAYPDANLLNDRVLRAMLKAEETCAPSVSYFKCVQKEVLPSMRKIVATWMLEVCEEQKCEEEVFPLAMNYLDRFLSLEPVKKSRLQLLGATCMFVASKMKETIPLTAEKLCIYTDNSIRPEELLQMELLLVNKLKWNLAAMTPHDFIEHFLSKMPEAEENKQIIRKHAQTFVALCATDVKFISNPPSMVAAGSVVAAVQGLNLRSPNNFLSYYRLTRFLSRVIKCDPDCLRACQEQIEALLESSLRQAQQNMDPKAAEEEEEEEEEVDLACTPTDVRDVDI

Structure (SMILES)	IC50 [1] [µM]	IC50 [4] [µM]	further results
CC(C)(C)Nc1nc(C(F)(F)F)nc2ccc(-c3cccc(N)c3)cc12	> 2.1	–	–
CC(C)(C)Nc1nc(C(Cl)(Cl)Cl)nc2ccccc12	11.9	6.1	IC50 [2]: 25.8 µM; IC50 [3]: 23 µM; IC50 (HCT-116): 25 µM
CC(C)(C)Nc1nc(C(F)(F)F)nc2ccc(-c3ccc(Cl)cc3)cc12	> 26	2.6	–
CC(C)(C)Nc1ncnc2ccccc12	> 248	> 50	–
CC(C)(C)Nc1nc(C(F)(F)C(F)(F)F)nc2ccccc12	> 20	11.9	–
CC(C)(C)Nc1nc(C(F)(F)F)nc2ccc(-c3ccsc3)cc12	3.55	0.545	IC50 (AG1523): > 28 µM; IC50 (HCT-116): 18.4 µM
CCOC(=O)c1nc(NC(C)(C)C)c2ccccc2n1	168	> 5.8	–
CC(C)(C)Nc1nc(C(F)(F)F)nc2ccc(NC=O)cc12	14	0.925	IC50 (HCT-116): 5.72 µM
CC(Nc1nc(C(F)(F)F)nc2ccccc12)c1ccc(F)cc1 (stereo not drawn)	–	16.5	Activity [5]: 35%
C[C@@H](Nc1nc(C(F)(F)F)nc2ccccc12)c1ccccc1	39	3.2	–
C[C@H](Nc1nc(C(F)(F)F)nc2ccccc12)c1ccccc1	–	31	Activity [5]: 40%
CC(C)(C)Nc1nc(Nc2ccccc2)nc2ccccc12	> 171	> 34	–
CC(C)(C)Nc1nc(C(F)(F)F)nc2ccc(-c3ccc(N)cc3)cc12	> 1.1	1.1	–
CC(C)(C)Nc1nc(C(=O)O)nc2ccccc12	> 408	> 815	–
CC(C)(Nc1nc(C(F)(F)F)nc2ccccc12)c1ccccc1	> 151	14	–
COc1ccccc1-c1ccc2nc(C(F)(F)F)nc(NC(C)(C)C)c2c1	> 2.7	1	–
OC1CCCN(c2nc(C(F)(F)F)nc3ccccc23)C1 (stereo not drawn)	> 84	32.4	–
CC(C)(C)Nc1nc(C(F)(F)F)nc2ccc(-c3ccco3)cc12	> 3	1.2	–
CCC(C)(C)Nc1nc(C(F)(F)F)nc2ccccc12	16.8	1.4	–
CC(C)(C)Nc1nc(C(F)(F)F)nc2ccc(-c3cccc(O)c3)cc12	12	1	–
CC(Nc1nc(C(F)(F)F)nc2ccccc12)c1ccccc1 (stereo not drawn)	59	6.8	–

Structure (SMILES)	IC50 [1] [µM]	IC50 [4] [µM]	further results
CC(C)(C)Nc1nc(C(F)(F)F)nc2ccc(-c3cccc(C(N)=O)c3)cc12	> 2.5	1.3	–
CC(C)(CO)Nc1nc(C(F)(F)F)nc2ccccc12	15	2.3	–
COc1ccc(-c2ccc3nc(C(F)(F)F)nc(NC(C)(C)C)c3c2)cc1	> 27	10	–
COc1cccc(-c2ccc3nc(C(F)(F)F)nc(NC(C)(C)C)c3c2)c1	> 6.7	3.3	–
CC(C)(C)Nc1nc(C(N)=O)nc2ccccc12	> 490	164	–
CC(C)(C)Nc1nc(C(F)(F)F)nc2ccc(-c3cccs3)cc12	6.4	1.18	–
CC(C)(C)Nc1nc(C(F)(F)F)nc2ccc(C(F)(F)F)cc12	> 37	0.79	IC50 [6]: 56 µM; IC50 [2]: 2.05 µM; IC50 (AG1523): > 59 µM; IC50 (HCT-116): 18.6 µM; IC50 [7]: > 0.74 µM
CC(C)(C)Nc1nc(C(F)(F)F)nc2ccc(O)cc12	18	1.15	IC50 (AG1523): > 18 µM; IC50 (HCT-116): 7.3 µM
CC(C)(C)Nc1nc(C(F)(F)F)nc2ccc(-c3ccc(-c4cccnc4)cc3)cc12	8.3	1.2	–
CC(C)(C)Nc1nc(C(F)(F)F)nc2ccc(-c3ccc(Cl)cc3Cl)cc12	> 2.4	> 12	–
C#CC(C)(C)Nc1nc(C(Cl)(Cl)Cl)nc2ccccc12	24	13.5	IC50 (HCT-116): 15 µM; IC50 [7]: 35 µM
Fc1cccc(CNc2nc(C(F)(F)F)nc3ccccc23)c1	> 39	15.6	–
OCC1CCCN1c1nc(C(F)(F)F)nc2ccccc12 (stereo not drawn)	63	14.8	–
Fc1cc(F)cc(CNc2nc(C(F)(F)F)nc3ccccc23)c1	> 19	8.9	–
CC(C)(C)Nc1nc(-c2ccccc2)nc2ccccc12	> 361	–	–
CC(C)(C)Nc1nc(C(F)(F)F)nc2ccccc12	14.3	1.5	IC50 (AG1523): > 74 µM; IC50 (HCT-116): 20.6 µM
CC(C)(C)Nc1nc(C(F)(F)F)nc2ccc(-c3cccnc3)cc12	8.3	–	–
CCCC(C)Nc1nc(C(F)(F)F)nc2ccccc12 (stereo not drawn)	119	245	–
CC(C)(C)Nc1nc(C(F)(F)F)nc2ccc(-c3ccc(O)cc3)cc12	11	0.7	–
CC(C)(C)Nc1nc(C(F)(F)F)nc2ccc(-c3ccccc3)cc12	7.7	1.8	–
CC(C)S(=O)(=O)Nc1nc(C(F)(F)F)nc2ccccc12	> 157	> 31	–
